ChEMBL document CHEMBL1153269, “Design and synthesis of new hydroxyethylamines as inhibitors of D-alanyl-D-lactate ligase (VanA) and D-alanyl-D-alanine ligase (DdlB)” (Bioorg Med Chem Lett, 2009)
Activity calls are given as the source filed them. The calls are words filed in the database; no cut-off is given here.

Assays:
[1] = target: T1, Vancomycin/teicoplanin A-type resistance protein VanA (Enterococcus faecium) (UniProt P25051); assay: Inhibition of Enterococcus faecium VanA at 500 uM by pyruvate kinase/lactate dehydrogenase coupled assay
T1 sequence (whole entry): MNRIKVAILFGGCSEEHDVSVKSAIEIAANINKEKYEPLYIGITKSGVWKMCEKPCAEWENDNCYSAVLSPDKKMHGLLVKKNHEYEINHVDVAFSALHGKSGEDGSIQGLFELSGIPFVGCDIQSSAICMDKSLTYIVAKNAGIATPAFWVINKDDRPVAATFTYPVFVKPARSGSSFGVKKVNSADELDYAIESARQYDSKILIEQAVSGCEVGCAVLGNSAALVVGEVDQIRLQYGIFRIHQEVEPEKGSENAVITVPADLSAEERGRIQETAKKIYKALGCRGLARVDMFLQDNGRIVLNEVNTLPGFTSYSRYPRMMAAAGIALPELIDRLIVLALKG
Method in brief: (§1)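 VanA measured by NADH depletion at 340 nm via PK/LDH coupling, 37 °C. Buffer 100 mM Hepes pH 7.5, 10 mM MgCl2, 10 mM KCl, 10% (v/v) DMSO ± compound; 2 mM PEP, 0.2 mM ATP, PK, LDH, NADH; substrates 8 mM D-Ala and 1.78 mM D-Lac; started by adding VanA.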

[2] = target: T2, Vancomycin/teicoplanin A-type resistance protein VanA (Enterococcus faecium, UniProt P25051); assay: Inhibition of Enterococcus faecium VanA by pyruvate kinase/lactate dehydrogenase coupled assay; method in brief: as §1
T2 sequence (P25051 whole entry): T1 sequence (whole entry)

[3] = test system: Escherichia coli; assay: Inhibition of Escherichia coli […] at 500 uM by pyruvate kinase/lactate dehydrogenase coupled assay
[4] = Inhibition of Escherichia coli […] by pyruvate kinase/lactate dehydrogenase coupled assay
[5] = target: T1, Vancomycin/teicoplanin A-type resistance protein VanA (Enterococcus faecium); assay: Inhibition of Enterococcus faecium VanA at 10 mM by pyruvate kinase/lactate dehydrogenase coupled assay; method in brief: as §1
[6] = test system: Escherichia coli; assay: Inhibition of Escherichia coli […] at 10 mM by pyruvate kinase/lactate dehydrogenase coupled assay

inhibition [1]	IC50 [2] [µM]	inhibition [3]	IC50 [4] [µM]	Activity [5]	Activity [6]	SMILES
75%	290	77%	136			O=P(O)(O)OC(CNS(=O)(=O)c1ccc(F)cc1)CN1CCOCC1 (stereo unspecified)
				inactive	inactive	COc1ccc(S(=O)(=O)NCC(O)CN2CCOCC2)cc1 (stereo unspecified)
				inactive	inactive	O=S(=O)(NCC(O)CN1CCOCC1)c1ccc(F)cc1 (stereo unspecified)
65%		inactive				O=P(O)(Oc1ccccc1)OC(CNS(=O)(=O)c1ccc(F)cc1)CN1CCOCC1 (stereo unspecified)
inactive		inactive				COc1ccc(S(=O)(=O)NCC(CN2CCOCC2)OP(=O)(O)Oc2ccccc2)cc1 (stereo unspecified)
83%	224	83%	110			COc1ccc(S(=O)(=O)NCC(CN2CCOCC2)OP(=O)(O)O)cc1 (stereo unspecified)
